Assay results taken from ChEMBL document CHEMBL1158339, “Synthesis and anti-microbial screening of some Schiff bases of 3-amino-6,8-dibromo-2-phenylquinazolin-4(3H)-ones” (2009).
Values after ≈ are worked out from the molar mass of the structure shown.

Experiments:
Assay type in all cases: functional
Klebsiella pneumoniae [1] = assay: Antibacterial activity against Klebsiella pneumoniae ATCC 11298 after 24 hrs by agar streak dilution method; details: ATCC 11298, 24 h
In short: (§1)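 Agar streak dilution MIC. Stock […] in dimethyl formamide. Graded quantities go into molten sterile nutrient agar, poured at 40–50 °C to 3–4 mm depth and left to solidify. Plates are streaked with about 10⁵ cfu/ml bacterial suspension and incubated 24 h at 37 °C. MIC is the lowest concentration with no visible growth.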

Escherichia coli [2] = assay: Antibacterial activity against Escherichia coli ATCC 25922 after 24 hrs by agar streak dilution method; details: ATCC 25922, 24 h; in short: as §1
Aspergillus fumigatus [3] = assay: Antifungal activity against Aspergillus fumigatus ATCC 46645 after 48 hrs by paper disk diffusion technique
In short: (§2)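 Fungal disc diffusion. Autoclaved (120 °C, 30 min) medium is inoculated at 40–50 °C with 1 ml/100 ml of a 10⁵ cfu/ml McFarland-matched suspension and poured to 3–4 mm. Compound-impregnated paper discs in dimethyl formamide are applied. Plates are held 1 h at room temperature, then incubated 48 h at 37 °C.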

Escherichia coli [4] = assay: Antibacterial activity against Escherichia coli ATCC 25922 after 24 hrs by paper disk diffusion technique
In short: (§3)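 Paper disc diffusion. Nutrient agar autoclaved 120 °C, 30 min, then inoculated at 40–50 °C with 1 ml/100 ml of a 10⁵ cfu/ml suspension matched to McFarland standard and poured to 3–4 mm. Discs impregnated with compound in dimethyl formamide are laid on the solidified agar. Plates are held 1 h at room temperature, then 24 h at 37 °C.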

Aspergillus niger [5] = assay: Antifungal activity against Aspergillus niger ATCC 9029 after 48 hrs by agar streak dilution method; details: ATCC 9029, 48 h
In short: as §1, with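 “Fungal agar” for “Agar”, “dilution.” for “dilution MIC.”, “Sabouraud dextrose” for “nutrient”, “inoculated” for “streaked”, “cfu/ml” for “cfu/ml bacterial”, “48” for “24”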

Bacillus cereus [6] = assay: Antibacterial activity against Bacillus cereus ATCC 11778 after 24 hrs by paper disk diffusion technique; in short: as §3
Bacillus cereus [7] = assay: Antibacterial activity against Bacillus cereus ATCC 11778 after 24 hrs by agar streak dilution method; details: ATCC 11778, 24 h; in short: as §1
Micrococcus luteus [8] = assay: Antibacterial activity against Micrococcus luteus ATCC 4698 after 24 hrs by agar streak dilution method; details: NCTC 2665, 24 h; in short: as §1
Aspergillus niger [9] = assay: Antifungal activity against Aspergillus niger ATCC 9029 after 48 hrs by paper disk diffusion technique; in short: as §2
[10] = tested on: Staphylococcus epidermidis; assay: Antibacterial activity against Staphylococcus epidermidis ATCC 155 after 24 hrs by paper disk diffusion technique; in short: as §3
Staphylococcus aureus [11] = assay: Antibacterial activity against Staphylococcus aureus ATCC 9144 after 24 hrs by paper disk diffusion technique; in short: as §3
Staphylococcus aureus [12] = assay: Antibacterial activity against Staphylococcus aureus ATCC 9144 after 24 hrs by agar streak dilution method; details: ATCC 9144, 24 h; in short: as §1
Pseudomonas aeruginosa [13] = assay: Antibacterial activity against Pseudomonas aeruginosa ATCC 2853 after 24 hrs by paper disk diffusion technique; in short: as §3
[14] = tested on: Staphylococcus epidermidis; assay: Antibacterial activity against Staphylococcus epidermidis ATCC 155 after 24 hrs by agar streak dilution method; details: ATCC 155, 24 h; in short: as §1
Pseudomonas aeruginosa [15] = assay: Antibacterial activity against Pseudomonas aeruginosa ATCC 2853 after 24 hrs by agar streak dilution method; details: ATCC 2853, 24 h; in short: as §1
Micrococcus luteus [16] = assay: Antibacterial activity against Micrococcus luteus ATCC 4698 after 24 hrs by paper disk diffusion technique; in short: as §3
Klebsiella pneumoniae [17] = assay: Antibacterial activity against Klebsiella pneumoniae ATCC 11298 after 24 hrs by paper disk diffusion technique; in short: as §3
Aspergillus fumigatus [18] = assay: Antifungal activity against Aspergillus fumigatus ATCC 46645 after 48 hrs by agar streak dilution method; details: ATCC 46645, 48 h
In short: as §1, with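 “Fungal agar” for “Agar”, “dilution.” for “dilution MIC.”, “Sabouraud dextrose” for “nutrient”, “inoculated” for “streaked”, “cfu/ml” for “cfu/ml bacterial”, “48” for “24”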

Aspergillus fumigatus [19] = assay: Antifungal activity against Aspergillus fumigatus ATCC 46645 at 100 ug/disk after 48 hrs by paper disk diffusion technique; details: ATCC 46645, 48 h, read-out: IZ
In short: (§4)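 Paper disc diffusion: autoclaved medium at 40–50 °C was seeded at 1 ml/100 ml with a suspension of about 10⁵ cfu/ml matched to McFarland standard and poured 3–4 mm deep. Discs impregnated with compound in dimethylformamide were placed on the set medium. There was 1 h pre-incubation at room temperature, then 48 h at 37 °C. Ketoconazole disc served as reference.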

Aspergillus niger [20] = assay: Antifungal activity against Aspergillus niger ATCC 9029 at 100 ug/disk after 48 hrs by paper disk diffusion technique; details: ATCC 9029, 48 h, read-out: IZ; in short: as §4

Row | Structure (SMILES) | MIC (Klebsiella pneumoniae [1]) [µg/mL] | MIC (Escherichia coli [2]) [µg/mL] | inhibition zone (IZ) (Aspergillus fumigatus [3]) [mm] | inhibition zone (IZ) (Escherichia coli [4]) [mm] | MIC (Aspergillus niger [5]) [µg/mL] | inhibition zone (IZ) (Bacillus cereus [6]) [mm] | MIC (Bacillus cereus [7]) [µg/mL] | MIC (Micrococcus luteus [8]) [µg/mL] | inhibition zone (IZ) (Aspergillus niger [9]) [mm] | inhibition zone (IZ) [10] [mm] | inhibition zone (IZ) (Staphylococcus aureus [11]) [mm] | MIC (Staphylococcus aureus [12]) [µg/mL] | inhibition zone (IZ) (Pseudomonas aeruginosa [13]) [mm] | MIC [14] [µg/mL] | MIC (Pseudomonas aeruginosa [15]) [µg/mL] | inhibition zone (IZ) (Micrococcus luteus [16]) [mm] | inhibition zone (IZ) (Klebsiella pneumoniae [17]) [mm] | MIC (Aspergillus fumigatus [18]) [µg/mL] | zone of inhibition at 100 µg/disc (Aspergillus fumigatus [19]) [mm] | zone of inhibition at 100 µg/disc (Aspergillus niger [20]) [mm]
1 | COc1ccc(/C=N/n2c(-c3ccccc3)nc3c(Br)cc(Br)cc3c2=O)cc1 | 33.4 (≈ 65.1 µM) | 29.9 (≈ 58.3 µM) | 24 | 19 | 10.1 (≈ 19.7 µM) | 19 | 31.9 (≈ 62.2 µM) | 34.2 (≈ 66.6 µM) | 23 | 20 | 19 | 32.1 (≈ 62.6 µM) | 16 | 22.2 (≈ 43.3 µM) | 36.2 (≈ 70.5 µM) | 18 | 20 | 12.3 (≈ 24 µM) |  | 
2 | O=c1c2cc(Br)cc(Br)c2nc(-c2ccccc2)n1/N=C/C=C/c1ccccc1 | 19.8 (≈ 38.9 µM) | 20.1 (≈ 39.5 µM) | 22 | 25 | 11.8 (≈ 23.2 µM) | 23 | 21.9 (≈ 43 µM) | 22.8 (≈ 44.8 µM) | 24 | 24 | 20 | 23.8 (≈ 46.7 µM) | 19 | 21.4 (≈ 42 µM) | 25.1 (≈ 49.3 µM) | 21 | 25 | 14.6 (≈ 28.7 µM) |  | 
3 | O=c1c2cc(Br)cc(Br)c2nc(-c2ccccc2)n1/N=C/c1ccc(Cl)cc1 | 21.8 (≈ 42.1 µM) | 20.2 (≈ 39 µM) | 22 | 27 | 10.2 (≈ 19.7 µM) | 19 | 36.1 (≈ 69.7 µM) | 33.8 (≈ 65.3 µM) | 25 | 20 | 19 | 28.4 (≈ 54.9 µM) | 26 | 25.6 (≈ 49.5 µM) | 22.8 (≈ 44 µM) | 23 | 25 | 12.6 (≈ 24.3 µM) |  | 
4 | COc1cc(/C=N/n2c(-c3ccccc3)nc3c(Br)cc(Br)cc3c2=O)ccc1O | 28.2 (≈ 53.3 µM) | 31.2 (≈ 59 µM) | 23 | 24 | 12.7 (≈ 24 µM) | 17 | 35.1 (≈ 66.3 µM) | 28.1 (≈ 53.1 µM) | 24 | 23 | 23 | 21.6 (≈ 40.8 µM) | 19 | 24.2 (≈ 45.7 µM) | 33.4 (≈ 63.1 µM) | 24 | 23 | 15.2 (≈ 28.7 µM) |  | 
5 | CN(C)c1ccc(/C=N/n2c(-c3ccccc3)nc3c(Br)cc(Br)cc3c2=O)cc1 | 22.7 (≈ 43.1 µM) | 29.1 (≈ 55.3 µM) | 22 | 20 | 14.7 (≈ 27.9 µM) | 19 | 30.1 (≈ 57.2 µM) | 26.2 (≈ 49.8 µM) | 19 | 25 | 19 | 27.9 (≈ 53 µM) | 18 | 19.8 (≈ 37.6 µM) | 32.1 (≈ 61 µM) | 21 | 23 | 15.9 (≈ 30.2 µM) |  | 
6 | Cc1ccc(/C=N/n2c(-c3ccccc3)nc3c(Br)cc(Br)cc3c2=O)cc1 | 29.1 (≈ 58.5 µM) | 19.8 (≈ 39.8 µM) | 24 | 24 | 15.2 (≈ 30.6 µM) | 21 | 21.9 (≈ 44 µM) | 25.1 (≈ 50.5 µM) | 22 | 20 | 18 | 31.1 (≈ 62.6 µM) | 22 | 22.6 (≈ 45.5 µM) | 21.2 (≈ 42.6 µM) | 23 | 19 | 14.6 (≈ 29.4 µM) |  | 
7 | O=c1c2cc(Br)cc(Br)c2nc(-c2ccccc2)n1/N=C/c1ccc(O)cc1 | 19 (≈ 38.1 µM) | 21.8 (≈ 43.7 µM) | 21 | 23 | 9.1 (≈ 18.2 µM) | 21 | 19.3 (≈ 38.7 µM) | 17.2 (≈ 34.5 µM) | 24 | 22 | 24 | 17.3 (≈ 34.7 µM) | 25 | 20.9 (≈ 41.9 µM) | 22.6 (≈ 45.3 µM) | 26 | 27 | 10.7 (≈ 21.4 µM) |  | 
8 | O=c1c2cc(Br)cc(Br)c2nc(-c2ccccc2)n1/N=C/c1ccc([N+](=O)[O-])cc1 | 35.7 (≈ 67.6 µM) | 30.2 (≈ 57.2 µM) | 25 | 23 | 14.4 (≈ 27.3 µM) | 20 | 32.8 (≈ 62.1 µM) | 27.4 (≈ 51.9 µM) | 24 | 22 | 22 | 22.4 (≈ 42.4 µM) | 21 | 21.8 (≈ 41.3 µM) | 34.2 (≈ 64.8 µM) | 23 | 20 | 10.9 (≈ 20.6 µM) |  | 
9 | COc1cc(/C=N/n2c(-c3ccccc3)nc3c(Br)cc(Br)cc3c2=O)cc(OC)c1OC | 16.7 (≈ 29.1 µM) | 18.2 (≈ 31.7 µM) | 24 | 27 | 8.6 (≈ 15 µM) | 23 | 21.7 (≈ 37.9 µM) | 18.8 (≈ 32.8 µM) | 26 | 25 | 26 | 18.9 (≈ 33 µM) | 24 | 19.1 (≈ 33.3 µM) | 19.3 (≈ 33.7 µM) | 24 | 28 | 10.1 (≈ 17.6 µM) |  | 
10 | O=c1c2cc(Br)cc(Br)c2nc(-c2ccccc2)n1/N=C/c1cccc([N+](=O)[O-])c1 | 34.6 (≈ 65.5 µM) | 19.8 (≈ 37.5 µM) | 23 | 26 | 10.7 (≈ 20.3 µM) | 22 | 23.6 (≈ 44.7 µM) | 30.1 (≈ 57 µM) | 25 | 22 | 21 | 22.6 (≈ 42.8 µM) | 19 | 21.8 (≈ 41.3 µM) | 36.1 (≈ 68.4 µM) | 23 | 21 | 11.6 (≈ 22 µM) |  | 
11 | O=c1c2cc(Br)cc(Br)c2nc(-c2ccccc2)n1/N=C/c1ccccc1 | 27.7 (≈ 57.3 µM) | 33.4 (≈ 69.1 µM) | 22 | 17 | 9.7 (≈ 20.1 µM) | 20 | 29.4 (≈ 60.8 µM) | 31.8 (≈ 65.8 µM) | 24 | 18 | 17 | 35.4 (≈ 73.3 µM) | 19 | 33.6 (≈ 69.5 µM) | 28.7 (≈ 59.4 µM) | 19 | 21 | 11.1 (≈ 23 µM) |  | 
12 | O=c1c2cc(Br)cc(Br)c2nc(-c2ccccc2)n1/N=C/c1ccccc1O | 24.3 (≈ 48.7 µM) | 20.4 (≈ 40.9 µM) | 23 | 22 | 12.2 (≈ 24.4 µM) | 21 | 19.9 (≈ 39.9 µM) | 28.2 (≈ 56.5 µM) | 22 | 24 | 20 | 21.8 (≈ 43.7 µM) | 17 | 21.3 (≈ 42.7 µM) | 37.2 (≈ 74.5 µM) | 18 | 22 | 13.6 (≈ 27.2 µM) |  | 
13 | CC(=O)N1CCN(c2ccc(OCC3COC(Cn4ccnc4)(c4ccc(Cl)cc4Cl)O3)cc2)CC1 (stereo not given) [KETOCONAZOLE] |  |  |  |  | 6.1 (≈ 11.5 µM) |  |  |  |  |  |  |  |  |  |  |  |  | 0.23 (≈ 0.433 µM) | 29 | 30
